# Laboratory results: ChEMBL document CHEMBL4024754, “Development of Potent, Protease-Resistant Agonists of the Parathyroid Hormone Receptor with Broad β Residue Distribution” (J Med Chem, 2017)
# Active and inactive are the calls of the source. The calls are words filed in the database; no cut-off is given here. Numbered stars: 1 amine (or outer) side, 2 acyl side, 3 side chain; on linkers, the order of the positions; unused ones are H or OH. Square brackets hold non-standard residues; d marks the D form. Peptide text beside a SMILES is read from it. * marks the point of attachment. NH(1S,2S-2-CONH2-cPent) = NC(=O)[C@H]1CCC[C@@H]1N*; ACPC(1S,2S) = N[C@H]1CCC[C@@H]1C(=O)*; X1 = O=C([C@H]1CCC[C@@H]1N[*:1])[*:2]; X2 = O=C([C@H]1CNC[C@@H]1N[*:1])[*:2]; Aib = CC(C)(N)C(=O)O
# Assays:
# [1] = target: T1, Parathyroid hormone/parathyroid hormone-related peptide receptor (Homo sapiens) (UniProt Q03431); assay: Agonist activity at human PTH1 receptor expressed in human GP2.3 cells assessed as induction of cAMP after 12 to 20 mins by luciferase reporter gene assay relative to PTH(1 to 34 residues)-NH2; format: functional, cell-based
# T1 sequence (whole entry): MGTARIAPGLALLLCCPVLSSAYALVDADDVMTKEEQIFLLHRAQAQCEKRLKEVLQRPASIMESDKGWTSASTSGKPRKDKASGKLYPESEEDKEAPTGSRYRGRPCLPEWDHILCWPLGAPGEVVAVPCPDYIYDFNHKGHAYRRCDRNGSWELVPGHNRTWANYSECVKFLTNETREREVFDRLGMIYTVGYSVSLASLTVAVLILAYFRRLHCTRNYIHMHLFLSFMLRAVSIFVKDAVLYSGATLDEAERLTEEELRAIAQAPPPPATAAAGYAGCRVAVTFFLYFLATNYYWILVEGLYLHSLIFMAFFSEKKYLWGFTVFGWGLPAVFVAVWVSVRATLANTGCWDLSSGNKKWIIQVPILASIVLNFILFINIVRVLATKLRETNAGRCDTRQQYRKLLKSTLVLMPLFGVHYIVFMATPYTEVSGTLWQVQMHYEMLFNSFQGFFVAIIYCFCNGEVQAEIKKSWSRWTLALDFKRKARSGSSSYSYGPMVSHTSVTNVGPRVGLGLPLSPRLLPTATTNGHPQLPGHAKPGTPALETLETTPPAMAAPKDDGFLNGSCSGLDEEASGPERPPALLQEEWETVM
# [2] = target: T1, Parathyroid hormone/parathyroid hormone-related peptide receptor (Homo sapiens); assay: Displacement of [125I]-PTH(1 to 34 residues) from R0 state of human PTHR1 expressed in African green monkey COS7 cell membranes incubated for >1 hr in presence of GTPgammaS by gamma radiation method
# [3] = target: T2, Parathyroid hormone/parathyroid hormone-related peptide receptor (Homo sapiens, UniProt Q03431); assay: Agonist activity at human PTH1 receptor expressed in human GP2.3 cells assessed as induction of cAMP after 12 to 20 mins by luciferase reporter gene assay; format: functional, cell-based; settings: read-out: EC50
# T2 sequence (Q03431 whole entry): T1 sequence (whole entry)
# [4] = target: T1, Parathyroid hormone/parathyroid hormone-related peptide receptor (Homo sapiens); assay: Agonist activity at human PTH1 receptor expressed in human GP2.3 cells assessed as induction of cAMP at 0.1 to 100 nM preincubated with SGF for 5 secs followed by compound transfer to GP2.3 cells by luciferase reporter gene assay; format: functional, cell-based
# Method in brief: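 Quenched at set times with 10× PBS, diluted into CO2-independent medium, serially 1:10, then added to confluent GP2.3 cells (HEK293, hPTHR1 plus Glosensor cAMP reporter) preloaded 30 min with 0.5 mM D-luciferin. Final 100–0.1 nM. Luminescence read; two technical replicates; variable-slope sigmoidal fit.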
# [5] = target: T1, Parathyroid hormone/parathyroid hormone-related peptide receptor (Homo sapiens); assay: Agonist activity at human PTH1 receptor expressed in human GP2.3 cells assessed as induction of cAMP at 0.1 to 100 nM preincubated with protease activity quenched SGF up to 4 hrs followed by compound transfer to GP2.3 cells by luciferase reporter gene assay; format: functional, cell-based
# Method in brief: (§1)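 Control samples: simulated gastric fluid neutralized with 10× PBS, or intestinal fluid mixed with acetonitrile/TFA quench solution, before adding peptide. Gastric controls held up to 4 h. Then diluted and tested on luciferin-loaded GP2.3 cells at 100−0.1 nM final, alongside freshly prepared peptide.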
# [6] = target: T1, Parathyroid hormone/parathyroid hormone-related peptide receptor (Homo sapiens); assay: Agonist activity at human PTH1 receptor expressed in human GP2.3 cells assessed as induction of cAMP at 0.1 to 100 nM preincubated with protease activity quenched SIF followed by compound transfer to GP2.3 cells by luciferase reporter gene assay; format: functional, cell-based; method in brief: as §1
# [7] = Stability in simulated gastric fluid assessed as pig pepsin-mediated proteolysis at 40 uM after 5 secs by RP-HPLC analysis; format: ADME, Sus scrofa; settings: isolated protein, 5 s
# Method in brief: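 Proteolysis quenched by transfer into 10× PBS, pH 7.4, giving 40 μM peptide. Analysed by analytical C18 RP-HPLC, 10–60% acetonitrile/0.1% TFA over 50 min. Intact peptide quantified by integrating its peak. Duplicate reactions run concurrently, standard deviation.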
# [8] = target: T1, Parathyroid hormone/parathyroid hormone-related peptide receptor (Homo sapiens); assay: Agonist activity at extracellular domain truncate human PTH1 receptor expressed in GD5 cells assessed as induction of cAMP after 12 to 20 mins by luciferase reporter gene assay; format: functional, cell-based
# Method in brief: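 HEK293-derived lines stably expressing Glosensor cAMP reporter plus full-length human PTHR1 (GP2.3) or ECD-truncated PTHR1 (GD5). Confluent monolayers preincubated at room temperature in CO2-independent medium with 0.5 mM D-luciferin until baseline stable (30 min), then varied agonist concentrations added. Maximal luminescence (12−20 min) used for sigmoidal variable-slope fits.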
SMILES,fold change (FC) [1],inhibition [2],EC50 [3] [nM],Activity [8],Activity [4],Activity [5],Activity [6],Stability [7]
CC[C@H](C)[C@H](NC(=O)[C@H](CCC(=O)O)NC(=O)[C@H](CO)NC(=O)[C@@H](NC(=O)[C@@H](N)CO)C(C)C)C(=O)N[C@@H](CCC(N)=O)C(=O)N[C@@H](CC(C)C)C(=O)N[C@@H](CCSC)C(=O)N[C@@H](Cc1cnc[nH]1)C(=O)N[C@@H](CC(N)=O)C(=O)N[C@@H](CC(C)C)C(=O)NCC(=O)N[C@@H](CCCCN)C(=O)N[C@H](CC(=O)N[C@@H](CC(C)C)C(=O)N[C@@H](CC(N)=O)C(=O)N[C@@H](CO)C(=O)N[C@@H](CCSC)CC(=O)N[C@@H](CCC(=O)O)C(=O)N[C@@H](CCCNC(=N)N)C(=O)N[C@H](C(=O)N[C@@H](CCC(=O)O)CC(=O)N[C@@H](Cc1c[nH]c2ccccc12)C(=O)N[C@@H](CC(C)C)C(=O)N[C@@H](CCCNC(=N)N)C(=O)N[C@@H](CCCCN)CC(=O)N[C@@H](CCCCN)C(=O)N[C@@H](CC(C)C)C(=O)N[C@@H](CCC(N)=O)C(=O)N[C@@H](CC(=O)O)CC(=O)N[C@H](C(=O)N[C@@H](Cc1cnc[nH]1)C(=O)N[C@@H](CC(N)=O)C(=O)N[C@H](CC(N)=O)Cc1ccccc1)C(C)C)C(C)C)Cc1c[nH]c2ccccc12,2.1,–,–,–,inactive,Active,Active,Unstable
"CC[C@H](C)[C@H](NC(=O)[C@H](CCC(=O)O)NC(=O)[C@H](CO)NC(=O)[C@@H](NC(=O)[C@H]1CCC[C@@H]1N)C(C)C)C(=O)N[C@@H](CCC(N)=O)C(=O)N[C@H]1CCC[C@@H]1C(=O)N[C@@H](CCSC)C(=O)N[C@@H](Cc1cnc[nH]1)C(=O)N[C@@H](CC(N)=O)C(=O)N[C@@H](CC(C)C)C(=O)NCC(=O)N[C@@H](CCCCN)C(=O)N[C@H]1CCC[C@@H]1C(=O)N[C@@H](CC(C)C)C(=O)N[C@@H](CC(N)=O)C(=O)N[C@@H](CO)C(=O)N[C@H]1CCC[C@@H]1C(=O)N[C@@H](CCC(=O)O)C(=O)N[C@@H](CCCNC(=N)N)C(=O)N[C@H](C(=O)N[C@H]1CNC[C@@H]1C(=O)N[C@@H](Cc1c[nH]c2ccccc12)C(=O)N[C@@H](CC(C)C)C(=O)N[C@@H](CCCNC(=N)N)C(=O)N[C@H]1CNC[C@@H]1C(=O)N[C@@H](CCCCN)C(=O)N[C@@H](CC(C)C)C(=O)N[C@@H](CCC(N)=O)C(=O)N[C@H]1CCC[C@@H]1C(=O)N[C@H](C(=O)N[C@@H](Cc1cnc[nH]1)C(=O)N[C@@H](CC(N)=O)C(=O)N[C@H]1CCC[C@@H]1C(N)=O)C(C)C)C(C)C ({ACPC(1S,2S)}-VSEIQ[X1]MHNLGK[X1]LNS[X1]ERV[X2]WLR[X2]KLQ[X1]VHN-{NH(1S,2S-2-CONH2-cPent)})",8.7,–,–,–,–,Active,Active,–
CC[C@H](C)[C@H](NC(=O)[C@H](CCC(=O)O)NC(=O)[C@H]1CCC[C@@H]1NC(=O)[C@@H](NC(=O)[C@@H](N)CO)C(C)C)C(=O)N[C@@H](CCC(N)=O)C(=O)N[C@@H](CC(C)C)C(=O)N[C@@H](CCSC)C(=O)N[C@@H](Cc1cnc[nH]1)C(=O)N[C@@H](CC(N)=O)C(=O)N[C@@H](CC(C)C)C(=O)NCC(=O)N[C@@H](CCCCN)C(=O)N[C@@H](Cc1cnc[nH]1)C(=O)N[C@@H](CC(C)C)C(=O)N[C@@H](CC(N)=O)C(=O)N[C@@H](CO)C(=O)N[C@@H](CCSC)C(=O)N[C@@H](CCC(=O)O)C(=O)N[C@@H](CCCNC(=N)N)C(=O)N[C@H](C(=O)N[C@@H](CCC(=O)O)C(=O)N[C@@H](Cc1c[nH]c2ccccc12)C(=O)N[C@@H](CC(C)C)C(=O)N[C@@H](CCCNC(=N)N)C(=O)N[C@@H](CCCCN)C(=O)N[C@@H](CCCCN)C(=O)N[C@@H](CC(C)C)C(=O)N[C@@H](CCC(N)=O)C(=O)N[C@@H](CC(=O)O)C(=O)N[C@H](C(=O)N[C@@H](Cc1cnc[nH]1)C(=O)N[C@@H](CC(N)=O)C(=O)N[C@@H](Cc1ccccc1)C(N)=O)C(C)C)C(C)C,126,–,11.5,Active,–,–,–,–

# Second part, led by results:
fold change (FC) [1],inhibition [2],EC50 [3] [nM],Activity [8],SMILES,Activity [4],Activity [5],Activity [6],Stability [7]
7.4,Active,0.51,–,"CC[C@H](C)[C@H](NC(=O)[C@H](CC(C)C)NC(=O)[C@H]1CNC[C@@H]1NC(=O)[C@H](Cc1cnc[nH]1)NC(=O)[C@H](CC(C)C)NC(=O)[C@H](Cc1ccccc1)NC(=O)[C@H]1CNC[C@@H]1NC(=O)[C@H](CCCNC(=N)N)NC(=O)[C@H](CCCNC(=N)N)NC(=O)[C@H](CCCNC(=N)N)NC(=O)[C@H]1CCC[C@@H]1NC(=O)[C@H](CC(=O)O)NC(=O)[C@H](CCC(N)=O)NC(=O)[C@@H](NC(=O)[C@H]1CCC[C@@H]1NC(=O)[C@H](CCCCN)NC(=O)CNC(=O)[C@H](CCCCN)NC(=O)[C@H](CC(=O)O)NC(=O)[C@H](Cc1cnc[nH]1)NC(=O)[C@H](CC(C)C)NC(=O)[C@H]1CCC[C@@H]1NC(=O)[C@H](CCC(N)=O)NC(=O)[C@H]1CCC[C@@H]1NC(=O)[C@H](CCC(=O)O)NC(=O)[C@H](CO)NC(=O)[C@@H](NC(=O)[C@H]1CCC[C@@H]1N)C(C)C)[C@@H](C)CC)C(=O)N[C@@H](C)C(=O)N[C@H]1CCC[C@@H]1C(=O)N[C@H](C(=O)N[C@@H](Cc1cnc[nH]1)C(=O)N[C@H](C(=O)N[C@H]1CCC[C@@H]1C(N)=O)[C@@H](C)O)[C@@H](C)CC ({ACPC(1S,2S)}-VSE[X1]Q[X1]LHDKGK[X1]IQD[X1]RRR[X2]FLH[X2]LIA[X1]IHT-{NH(1S,2S-2-CONH2-cPent)})",–,–,–,–
5.3,Active,0.36,–,"CC[C@H](C)[C@H](NC(=O)[C@H]1CCC[C@@H]1NC(=O)[C@H](CCCCN)NC(=O)CNC(=O)[C@H](CCCCN)NC(=O)[C@H](CC(=O)O)NC(=O)[C@H](Cc1cnc[nH]1)NC(=O)[C@H](CC(C)C)NC(=O)[C@H]1CCC[C@@H]1NC(=O)[C@H](CCC(N)=O)NC(=O)[C@H]1CCC[C@@H]1NC(=O)[C@H](CCC(=O)O)NC(=O)[C@H](CO)NC(=O)[C@@H](NC(=O)[C@H]1CCC[C@@H]1N)C(C)C)C(=O)N[C@@H](CCC(N)=O)C(=O)N[C@@H](CC(=O)O)C(=O)N[C@H]1CCC[C@@H]1C(=O)N[C@@H](CCCNC(=N)N)C(=O)N[C@@H](CCCNC(=N)N)C(=O)N[C@@H](CCCNC(=N)N)C(=O)N[C@H]1CNC[C@@H]1C(=O)N[C@@H](CC(C)C)C(=O)N[C@@H](CC(C)C)C(=O)N[C@@H](CCC(=O)O)C(=O)N[C@H]1CNC[C@@H]1C(=O)N[C@@H](CC(C)C)C(=O)N[C@@H](CC(C)C)C(=O)NC(C)(C)C(=O)N[C@H]1CCC[C@@H]1C(=O)N[C@@H](CC(C)C)C(=O)N[C@@H](Cc1cnc[nH]1)C(=O)N[C@H](C(=O)N[C@H]1CCC[C@@H]1C(N)=O)[C@@H](C)O ({ACPC(1S,2S)}-VSE[X1]Q[X1]LHDKGK[X1]IQD[X1]RRR[X2]LLE[X2]LL[Aib][X1]LHT-{NH(1S,2S-2-CONH2-cPent)})",–,–,–,–
